# Experiments:
# [1] = system: Mycobacterium avium; test: In Vitro antimicrobial activity against the Mycobacterium avium complex (MAC) Wild type strain AN2; format: functional
# Outline: (§1)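 MIC by radiometric broth dilution (BACTEC 460-TB) in 7H12 liquid medium containing 14C-palmitic acid. Growth read as 14CO2 release, recorded as growth index (0–999). Compounds stocked in DMSO; working solutions at 40-fold final concentration made in sterile distilled water. Ethambutol reference. MIC expressed in µg/mL.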
# [2] = system: Mycobacterium avium; test: In Vitro antimicrobial activity against the Mycobacterium avium complex (MAC) Wild type strain AN3; format: functional; outline: as §1
# [3] = system: Mycobacterium tuberculosis; test: In Vitro antimicrobial activity against the Mycobacterium tuberculosis (MT) Wild type strain MT-2; format: functional; outline: as §1
# [4] = system: Mycobacterium avium; test: In Vitro antimicrobial activity against the Mycobacterium avium complex (MAC) Wild type strain ISS 486; format: functional; outline: as §1
# [5] = system: Mycobacterium tuberculosis; test: In Vitro antimicrobial activity against the Mycobacterium tuberculosis (MT) Wild type strain MT-1; format: functional; outline: as §1
# [6] = system: Mycobacterium tuberculosis; test: In Vitro antimicrobial activity against the Mycobacterium tuberculosis (MT) strain H-37-Rv ATCC; format: functional; outline: as §1
# [7] = system: Mycobacterium avium; test: In Vitro antimicrobial activity against the Mycobacterium avium complex (MAC) Wild type strain AN1; format: functional; outline: as §1
# [8] = system: Mycobacterium avium; test: In Vitro antimicrobial activity against the Mycobacterium avium complex (MAC) strain ATCC 15769; format: functional; outline: as §1
# [9] = Area under curve (AUC) value of the compound; format: ADME
# Outline: (§2)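 Male Wistar rats (250-300 g), single 20 mg/kg i.v. dose in poly(ethylene glycol) 400, given through a permanent jugular-vein cannula that also served for blood sampling. Plasma levels measured by GC-MS (electron impact 70 eV; ions 233, 181, 168, 137, 104 monitored). Parameters derived by noncompartmental analysis.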
# [10] = Elimination half life value after intravenous administration in rats; format: ADME, organism-based; conditions: rat, in vivo; outline: as §2
# [11] = Volume of distribution in rats after intravenous administration; format: ADME, organism-based; conditions: rat, in vivo, read-out: Vss; outline: as §2
# [12] = Clearance (CL) value in rats after intravenous administration.; format: ADME, organism-based; conditions: rat, in vivo, read-out: CI; outline: as §2
# [13] = Mean residence time (MRT) in rats after intravenous administration; format: ADME, organism-based; conditions: rat, in vivo; outline: as §2
# [14] = Mean residence time (MRT) in rats after intravenous administration.; format: ADME, organism-based; conditions: rat, in vivo; outline: as §2
# [15] = system: Mycobacterium avium; test: In Vitro antimicrobial activity against Mycobacterium avium complex (MAC) strain ATCC 15769; format: functional; outline: as §1
Structure (SMILES),MIC [1] [µg/mL],MIC [2] [µg/mL],MIC [3] [µg/mL],MIC [4] [µg/mL],MIC [5] [µg/mL],MIC [6] [µg/mL],MIC [7] [µg/mL],MIC [8] [µg/mL],AUC [9] [ng·h/mL],half-life [10] [min],Vd [11] [L],clearance [12] [mL/min],MRT [13] [min],MRT [14] [min],MIC [15] [µg/mL]
CCCC/N=C(\S)c1cccnc1S,4,4,4,2,4,4,4,1,,,,,,,
CCCCCCC/N=C(\S)c1cccnc1S,4,4,2,4,2,0.5,4,2,8250,28,1.28,50,28.9,,
CCCCCCn1sc2ncccc2c1=O,,,8,,8,16,,16,,,,,,,
CCCCCCCCCC/N=C(\S)c1cccnc1S,32,32,64,32,64,16,32,16,,,,,,,
CC/N=C(\S)c1cccnc1S,8,8,1,4,1,0.5,4,4,18500,37.2,0.93,20,,47.6,
S=c1ssc2ncccc12,,,,,,,,,,,,,,,8
CCCCC/N=C(\S)c1cccnc1S,2,1,4,1,4,2,1,1,,,,,,,
CCCCCC/N=C(\S)c1cccnc1S,1,1,2,0.5,1,1,1,1,,,,,,,
CCCCCC/N=c1\ssc2ncccc12.CCCCCCn1sc2ncccc2c1=S,,,8,,8,4,,8,,,,,,,
CCCCCCCCCCCCCCCCCC/N=C(\S)c1cccnc1S,32,32,64,32,64,32,32,64,,,,,,,
CCCCCCCCCCCCCCCC/N=C(\S)c1cccnc1S,8,8,32,8,16,16,8,8,,,,,,,
S/C(=N\C1CCCCC1)c1cccnc1S,4,4,1,4,4,0.5,4,4,,,,,,,
O=c1ssc2ncccc12,,,8,,8,4,,2,,,,,,,
OCC/N=C(\S)c1cccnc1S,8,4,8,8,4,2,4,8,,,,,,,
CCCCCCNC(=O)c1cccnc1S,,,16,,8,8,,8,,,,,,,
C/N=C(\S)c1cccnc1S,4,4,1,4,1,2,8,4,,,,,,,
CCC/N=C(\S)c1cccnc1S,4,2,4,1,4,2,2,2,,,,,,,
CC[C@@H](CO)NCCN[C@@H](CC)CO [ETHAMBUTOL],0.5,2,< 2,2,< 2,< 2,1,,,,,,,,
CCCCCCCC/N=C(\S)c1cccnc1S,4,4,4,8,4,1,8,4,,,,,,,
CCCCCCCCC/N=C(\S)c1cccnc1S,8,8,16,8,16,4,8,8,,,,,,,

# Source: ChEMBL document CHEMBL1133661, “Synthesis and in vitro anti-mycobacterium activity of N-alkyl-1, 2-dihydro-2-thioxo-3-pyridinecarbothioamides. Preliminary toxicity and pharmacokinetic evaluation” (J Med Chem, 2000)
